Source: paper PMC13645671 (Nature, 2026)

Key:
[1] = test system: LPS-primed human THP-1 monocytic cells; test: Nigericin-induced pyroptosis, LDH release; assay type: cell-based; settings: LPS-primed THP-1 cells, 25 µM compound
Summary of the method: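 THP-1 cells in Opti-MEM with 0.1% FBS were primed for 4 h with 1 µg/ml ultrapure LPS (E. coli O111:B4). They were then stimulated for 2 h with 5 µM nigericin, with or without 25 µM test compound. LDH release was measured by CytoTox 96 and given as a percentage of maximal release by 0.1% Triton X-100.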

[2] = test system: THP-1 cells expressing FKBP–caspase-4; test: B/B-induced FKBP–caspase-4 pyroptosis, LDH release; assay type: cell-based, human; settings: FKBP–caspase-4 THP-1 cells, 50 nM B/B, 10 µM compound
Summary of the method: (§1)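 Unprimed THP-1 cells stably expressing FKBP–caspase-4 or FKBP–caspase-11 were seeded in Opti-MEM with 0.1% FBS. Cells were dimerised with 50 nM B/B, with or without 10 µM test compound, for the indicated times. LDH in the medium was measured by CytoTox 96 and expressed as a percentage of maximal release by 0.1% Triton X-100.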

[3] = test system: THP-1 cells expressing FKBP–caspase-11; test: B/B-induced FKBP–caspase-11 pyroptosis, LDH release; assay type: cell-based, human; settings: FKBP–caspase-11 THP-1 cells, 50 nM B/B, 10 µM compound
Summary of the method: as §1

`CC(C)(O)c1coc(S(=O)(=O)NC(=O)Nc2c3c(cc4c2CCC4)CCC3)c1` [MCC950] was tested, and the “nigericin-induced cell lysis (LDH release), in words” value [1] was “inhibited”.
`C[C@H](NC(=O)C(=O)Nc1ccccc1C(C)(C)C)C(=O)N[C@@H](CC(=O)O)C(=O)COc1c(F)c(F)cc(F)c1F` [Emricasan, N-[2-(1,1-dimethylethyl)phenyl]-2-oxoglycyl-N-[(1S)-1-(carboxymethyl)-2-oxo-3-(2,3,5,6-tetrafluorophenoxy)propyl]-L-alaninamide] was tested, and the “nigericin-induced cell lysis (LDH release), in words” value [1] was “inhibited”, the “cell death induced by caspase-4, in words” value [2] was “inhibited” and the “cell death induced by caspase-11, in words” value [3] was “inhibited”.
